Measurements reported in ChEMBL document CHEMBL3351274, “Sensitization of tumor necrosis factor-related apoptosis-inducing ligand (TRAIL)-resistant primary prostate cancer cells by isoegomaketone from Perilla frutescens” (J Nat Prod, 2014).

Experiments:
Homo sapiens [1] = species on record: Homo sapiens; test: Sensitization of TRAIL-induced apoptosis in human RC-58T/h/SA#4 cells assessed as AIF level in mitochondria at 20 uM after 24 hrs by immunoblotting analysis relative to untreated control; assay type: functional, cell-based
In short: (§1)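 Cells given 20 μM compound and/or 100 ng/mL TRAIL for 24 h. Mitochondrial and cytosolic fractions prepared with a mitochondria isolation kit. Fractions resolved by 12% SDS-PAGE at 10 μg/lane and immunoblotted with anti-cytochrome c or anti-AIF overnight at 4 °C, then HRP secondary and ECL detection.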

[2] = Induction of apoptosis in human RC-58T/h/SA#4 cells assessed as procaspase-9 activation at 20 uM after 24 hrs by immunoblotting analysis relative to untreated control; assay type: functional
In short: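 Cells seeded at 5 × 10^4 cells/mL and cultured 24 h, then given 20 μM compound and/or 100 ng/mL TRAIL for 24 h. Whole-cell lysate made in Tris/NaCl/EDTA/NaF/pyrophosphate/PMSF/aprotinin buffer, 30 min on ice, protein measured by BCA. 12% SDS-PAGE at 10 μg/lane, nitrocellulose blot, primary antibodies (caspase-3, -8, -9, Bax, Bcl-2, PARP) overnight at 4 °C, HRP secondary, ECL.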

[3] = Induction of apoptosis in human RC-58T/h/SA#4 cells assessed as DR4 expression at 10 uM after 24 hrs by immunoblotting analysis relative to untreated control; assay type: functional
[4] = Induction of apoptosis in human RC-58T/h/SA#4 cells assessed as DR5 expression at 2.5 uM after 24 hrs by immunoblotting analysis relative to untreated control; assay type: functional
Homo sapiens [5] = species on record: Homo sapiens; test: Induction of apoptosis in human RC-58T/h/SA#4 cells assessed as p53 expression at 2.5 to 40 uM by immunoblotting analysis relative to untreated control; assay type: functional, cell-based; details: TDE = time-dependent effect
In short: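 RC-58T/h/SA#4 cells seeded at 5 × 10^4 cells/mL and cultured 24 h, then given compound across a concentration series or at fixed dose over a time course. Lysates were quantified by BCA. 10 μg protein/lane run on 12% SDS-PAGE and transferred to nitrocellulose. Blots probed for p53, CHOP and β-actin with HRP secondary and ECL.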

[6] = Induction of apoptosis in human RC-58T/h/SA#4 cells assessed as DR5 expression at 20 uM after 3 hrs by immunoblotting analysis relative to untreated control; assay type: functional
[7] = Sensitization of TRAIL-induced apoptosis in human RC-58T/h/SA#4 cells assessed as AIF level in cytosol at 20 uM after 24 hrs by immunoblotting analysis relative to untreated control; assay type: functional; in short: as §1

CC(C)/C=C/C(=O)c1ccoc1
Ratio (Homo sapiens [1]): 0.3 | Ratio [2]: 0.8 | Ratio [3]: 1 | Ratio [4]: 1 | Activity (Homo sapiens [5]): tde | Ratio [6]: 1.2 | Ratio [7]: 1.2
